Results as given in ChEMBL document CHEMBL4825712.
The source made the active and inactive calls.

Columns and labels:
Influenza A virus [1] = assay: Antiviral activity against Influenza A virus A/WSN/33(H1N1) infected in human A549 cells assessed as reduction in M1 mRNA level by qRT-PCR analysis; type: functional, organism-based; conditions: A/WSN/1933(H1N1)
Procedure, shortened: (§1)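 A549 cells were pretreated for 1 h with 0.5 or 1 μM compound or 0.1% DMSO. They were then infected with A/WSN/33 at MOI 2 for 8 h with compound still present. Total RNA was isolated, reverse transcribed and analysed by qPCR for viral HA, NS1, M1 and M2 mRNA. Three independent experiments; mean ± SD.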

Influenza A virus [2] = assay: Antiviral activity against Influenza A virus A/WSN/33(H1N1) infected in human A549 cells assessed as reduction in M mRNA level at 1 uM pretreated 1 hr before viral infection by smRNA FISH followed by fluorescence microscopy; type: functional, organism-based; conditions: A/WSN/1933(H1N1)
Procedure, shortened: (§2)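 A549 cells received 1 μM compound either 1 h before infection or 1 h after infection. Infection was with WSN at MOI 2 for 8 h. Viral M mRNA was detected by smRNA-FISH and fluorescence microscopy.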

Influenza A virus [3] = assay: Antiviral activity against Influenza A virus A/WSN/33(H1N1) infected in human A549 cells assessed as reduction in NP level at 1 uM pretreated for 8 hrs measured by Western blot analysis; type: functional, organism-based; conditions: A/WSN/1933(H1N1)
Procedure, shortened: (§3)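 A549 cells were pretreated with 1 μM compound or 0.1% DMSO, then infected with A/WSN/33 at MOI 2 for 8 h. Lysates were analysed by western blot for viral proteins, with β-actin as loading control. Three independent experiments.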

[4] = biological target: Hemagglutinin (Influenza A virus (A/Puerto Rico/8/1934(H1N1))) (UniProt P03452); assay: Inhibition of Influenza A virus A/WSN/33(H1N1) hemagglutinin assessed as inhibition of HA-mediated chicken erythrocytes membrane fusion at 0.08 to 5 uM incubated for 30 mins pH 5 by hemolysis inhibition assay; conditions: Influenza A virus (A/WSN/1933(H1N1)), dose 0.08-5 µM
Hemagglutinin (Influenza A virus (A/Puerto Rico/8/1934(H1N1))), sequence (P03452 whole entry, the tested form may be a part): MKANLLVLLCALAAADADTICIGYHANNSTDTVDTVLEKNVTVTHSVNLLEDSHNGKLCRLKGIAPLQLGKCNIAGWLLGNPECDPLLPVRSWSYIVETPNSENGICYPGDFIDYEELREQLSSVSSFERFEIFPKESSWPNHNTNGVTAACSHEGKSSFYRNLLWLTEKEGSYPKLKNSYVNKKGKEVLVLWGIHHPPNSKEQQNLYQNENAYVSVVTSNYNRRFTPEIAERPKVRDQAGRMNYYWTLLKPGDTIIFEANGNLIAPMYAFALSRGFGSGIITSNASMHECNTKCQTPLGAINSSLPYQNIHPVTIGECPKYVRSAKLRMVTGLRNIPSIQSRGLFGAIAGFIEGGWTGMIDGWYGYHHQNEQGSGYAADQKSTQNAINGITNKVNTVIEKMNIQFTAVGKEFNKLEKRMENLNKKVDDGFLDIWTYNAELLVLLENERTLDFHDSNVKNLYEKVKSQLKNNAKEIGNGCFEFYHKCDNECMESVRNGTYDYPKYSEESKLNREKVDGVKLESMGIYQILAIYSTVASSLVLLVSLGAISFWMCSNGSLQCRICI
Procedure, shortened: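 Chicken erythrocyte suspension was incubated on ice with WSN, with or without compound at a range of concentrations. The mixture was acidified to pH 5 and incubated at 37 °C for 30 min. NADH released by lysis was read at 340 as the fusion measure. Data are % of DMSO control; means of triplicates ± SD.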

Influenza A virus [5] = assay: Antiviral activity against Influenza A virus A/WSN/33(H1N1) infected in human A549 cells assessed as reduction in M mRNA level by smRNA FISH followed by fluorescence microscopy; type: functional, organism-based; conditions: A/WSN/1933(H1N1)
Procedure, shortened: (§4)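 A549 cells on gelatin-coated coverslips were infected with WSN at MOI 2 for 8 h. Cells were fixed in 4% PFA, held in 70% ethanol for 12 h at 4 °C, and hybridized with M, HA or NS smRNA-FISH probes at 37 °C for 4 h. After a formamide/SSC wash, nuclei were stained with Hoechst and imaged by fluorescence microscopy.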

Influenza A virus [6] = assay: Antiviral activity against Influenza A virus A/Panama/1999 (H3N2) infected in human A549 cells assessed as log reduction in viral titer at 25 uM by standard plaque assay; type: functional, organism-based
Procedure, shortened: (§5)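 A549 cells were infected in the absence or presence of 25 μM compound. For A/WSN/1933 the MOI was 0.01 and infection ran 24 h. For A/Panama/1999 the MOI was 0.1 and infection ran 48 h. Viral titers were determined by standard plaque assay.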

Influenza A virus [7] = assay: Antiviral activity against Influenza A virus A/WSN/33(H1N1) infected in human A549 cells assessed as reduction in M2 mRNA level by qRT-PCR analysis; type: functional, organism-based; conditions: A/WSN/1933(H1N1); procedure, shortened: as §1
Influenza A virus [8] = assay: Antiviral activity against Influenza A virus A/WSN/33(H1N1) infected in human A549 cells assessed as reduction in poly(A) RNA/GAPDH mRNA level at 1 uM by smRNA FISH followed by fluorescence microscopy; type: functional, organism-based; conditions: A/WSN/1933(H1N1)
Influenza A virus [9] = assay: Antiviral activity against Influenza A virus A/WSN/33(H1N1) infected in human A549 cells assessed as reduction in M mRNA level at 1 uM treated 1 hr after viral infection by smRNA FISH followed by fluorescence microscopy; type: functional, organism-based; conditions: A/WSN/1933(H1N1); procedure, shortened: as §2
Influenza A virus [10] = assay: Antiviral activity against Influenza A virus wild-type A/WSN/1933 (H1N1) infected in human A549 cells assessed as log reduction in viral titer at 25 uM by standard plaque assay; type: functional, organism-based; procedure, shortened: as §5
Influenza A virus [11] = assay: Antiviral activity against Influenza A virus A/California/07/2009 (HIN1) infected in human A549 cells assessed as reduction in infected cells up to 25 uM pretreated for 1 hr; type: functional, organism-based; conditions: A/California/07/2009(H1N1), dose microM <=25, time 1.0 hrs
Influenza A virus [12] = assay: Antiviral activity against Influenza A virus A/WSN/33(H1N1) infected in human A549 cells assessed as reduction in HA mRNA level by qRT-PCR analysis; type: functional, organism-based; conditions: A/WSN/1933(H1N1); procedure, shortened: as §1
Influenza A virus [13] = assay: Antiviral activity against Influenza A virus A/WSN/33(H1N1) infected in human A549 cells assessed as reduction in HA mRNA level by smRNA FISH followed by fluorescence microscopy; type: functional, organism-based; conditions: A/WSN/1933(H1N1); procedure, shortened: as §4
Influenza A virus [14] = assay: Antiviral activity against Influenza A virus A/WSN/33(H1N1) infected in human A549 cells assessed as reduction in M1 level at 1 uM pretreated for 8 hrs measured by Western blot analysis; type: functional, organism-based; conditions: A/WSN/1933(H1N1); procedure, shortened: as §3
Influenza A virus [15] = assay: Antiviral activity against Influenza A virus A/WSN/33(H1N1) infected in human A549 cells assessed as reduction in NS1 mRNA level by qRT-PCR analysis; type: functional, organism-based; conditions: A/WSN/1933(H1N1); procedure, shortened: as §1
Influenza A virus [16] = assay: Antiviral activity against Influenza A virus A/WSN/33(H1N1) infected in human A549 cells assessed as reduction in NP protein level at 1 uM treated 1 hr after viral infection by Western blot analysis; type: functional, organism-based; conditions: A/WSN/1933(H1N1)
Procedure, shortened: (§6)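 A549 cells received 1 μM compound 1 h before infection, or 1 h or 2 h after infection. Infection was with WSN at MOI 2 for 8 h. Lysates were analysed by western blot for viral proteins.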

Influenza A virus [17] = assay: Antiviral activity against Influenza A virus A/WSN/33(H1N1) infected in human A549 cells assessed as reduction in NS mRNA level by smRNA FISH followed by fluorescence microscopy; type: functional, organism-based; conditions: A/WSN/1933(H1N1); procedure, shortened: as §4
Influenza A virus [18] = assay: Antiviral activity against Influenza A virus A/Wyoming/03/2003 (H3N2) infected in human A549 cells assessed as reduction in infected cells up to 25 uM pretreated for 1 hr; type: functional, organism-based; conditions: dose microM <=25, time 1.0 hrs
Influenza A virus [19] = assay: Antiviral activity against Influenza A virus A/WSN/33(H1N1)-PB2-Nanoluc virus infected in human HCT-116 cells assessed as decrease in Nano-luc at 1 uM pretreated for 1 hr followed viral infection incubated for 24 hrs by Nano-Glo luminescence assay; type: functional, organism-based; conditions: A/WSN/1933(H1N1)
Influenza A virus [20] = assay: Antiviral activity against Influenza A virus A/WSN/33(H1N1) infected in human Primary bronchial epithelial cells assessed as reduction in M1 mRNA level at 1 uM by qRT-PCR analysis; type: functional, organism-based; conditions: A/WSN/1933(H1N1), Primary bronchial epithelial cell
Influenza A virus [21] = assay: Antiviral activity against Influenza A virus A/WSN/33(H1N1) infected in human A549 cells assessed as reduction in HA level at 1 uM pretreated for 8 hrs measured by Western blot analysis; type: functional, organism-based; conditions: A/WSN/1933(H1N1); procedure, shortened: as §3
Influenza A virus [22] = assay: Antiviral activity against Influenza A virus A/Vietnam/2506/2004 (H5N1) infected in human A549 cells assessed as log reduction in viral titer at 25 uM by standard plaque assay; type: functional, organism-based
Influenza A virus [23] = assay: Antiviral activity against Influenza A virus A/WSN/33(H1N1) infected in human A549 cells assessed as reduction in M1 protein level at 1 uM treated 1 hr after viral infection by Western blot analysis; type: functional, organism-based; conditions: A/WSN/1933(H1N1); procedure, shortened: as §6
[24] = Selectivity index, ratio of CC50 for human A549 cells to IC50 for antiviral activity against Influenza A virus A/WSN/33(H1N1) infected in human A549 cells; type: toxicity, cell-based; conditions: read-out: Selectivity Index
Procedure, shortened: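 Ratio of CC50 to IC50. IC50 came from A549 cells pretreated 2 h with compound, then infected 24 h with WSN-PB2-Nanoluc at MOI 0.02 and read by Nano-Glo luminescence. CC50 was measured by CellTiter-Glo.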

A549 = assay: Cytotoxicity against human A549 cells by MTT assay; type: cell-based
Procedure, shortened: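 MTT assay run according to the manufacturer's instructions, concurrently with NP immunostaining of infected A549 cultures.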

Influenza A virus [25] = assay: Antiviral activity against Influenza A virus A/WSN/33(H1N1) infected in human A549 cells assessed as viral replication measured after 24 hrs by immunofluorescence microscopy; type: functional, organism-based; conditions: A/WSN/1933(H1N1)
Procedure, shortened: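 A549 cells were infected with A/WSN/33 at MOI 0.01 for 24 h, then fixed in 4% formaldehyde and permeabilized with 0.1% Triton X-100. They were immunostained for NP with an Alexa-488 secondary plus DAPI and imaged on an image cytometer. Percent infection = NP-positive cells divided by total cells.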

CCN(c1ccccc1C)S(=O)(=O)c1cc(Cl)ccc1Cl
> 625: selectivity ratio [24]
active: Activity (Influenza A virus [1]) | Activity (Influenza A virus [2]) | Activity (Influenza A virus [3]) | Activity [4] | Activity (Influenza A virus [5]) | Activity (Influenza A virus [6]) | Activity (Influenza A virus [7]) | Activity (Influenza A virus [9]) | Activity (Influenza A virus [10]) | Activity (Influenza A virus [11]) | Activity (Influenza A virus [12]) | Activity (Influenza A virus [13]) | Activity (Influenza A virus [14]) | Activity (Influenza A virus [15]) | Activity (Influenza A virus [16]) | Activity (Influenza A virus [17]) | Activity (Influenza A virus [20]) | Activity (Influenza A virus [21]) | Activity (Influenza A virus [22]) | Activity (Influenza A virus [23])
16.8 µM: IC50 (Influenza A virus [19])
> 25 µM: CC10 (A549) | CC50 (A549)
1.2 µM: IC90 (Influenza A virus [25]; A549, time 24 hrs)
0.04 µM: IC50 (Influenza A virus [25]; A549, 24 h)
inactive: Activity (Influenza A virus [8]) | Activity (Influenza A virus [18])
